Results from different studies.
Target: Calcium/calmodulin-dependent protein kinase type 1D (CAMK1D, Homo sapiens, UniProt Q8IU85)

| Structure (SMILES) | assay | conditions | endpoint | value |
| --- | --- | --- | --- | --- |
| CNC(=O)c1cc(Oc2ccc(NC(=O)Nc3ccc(Cl)c(C(F)(F)F)c3)cc2)ccn1 | enzyme activity, inhibitor | 0.3 µM | inhibition | 11% |
| Cc1cc(-n2nc(Cc3cc(F)cc(C(F)(F)F)c3)nc2C)ccc1C(N)=O | cell-free assay, competition with immobilised ligand | 1 µM | remaining binding | 96% |
| COc1cc2ncnc(Nc3ccc(Oc4ccccc4)c(C)c3C)c2cc1OC | enzyme activity, inhibitor | 1 µM | inhibition | 1% |
| CCS(=O)(=O)c1cc2cc(C[C@@](O)(CC(C)(C)c3ccc(F)cc3C(N)=O)C(F)(F)F)[nH]c2cn1 | cell-free assay, competition with immobilised ligand | 1 µM | remaining binding | 89% |
| CC(C)(C)c1nc(-c2cccc(NS(=O)(=O)c3c(F)cccc3F)c2F)c(-c2ccnc(N)n2)s1 | enzyme activity, inhibitor, radiometric | 1 µM | remaining activity | 116% |
| CCCS(=O)(=O)Nc1ccc(F)c(C(=O)c2c[nH]c3ncc(-c4ccc(Cl)cc4)cc23)c1F | enzyme activity, inhibitor | 1 µM | inhibition | < 10% |
| Cc1ccc(NC(=O)c2ccc(C)c(C(F)(F)F)c2)cc1C#Cc1nn(C2CCC(O)CC2)c2ncnc(N)c12 (stereo not drawn) | cell-free assay | 10 µM | remaining signal | 92% |
| Cc1ccc(Nc2nccc(N(C)c3ccc4c(C)n(C)nc4c3)n2)cc1S(N)(=O)=O | enzyme activity, inhibitor | 10 µM | inhibition | 32% |
| Cn1c2c(c3ccc(Cl)c(Cl)c31)C(C#N)C1(CCCC1)NC2=O (stereo not drawn) | thermal stability, DSF | 10 µM | ΔTm | 0 °C |
| CO[C@@H](C)c1c(Nc2ccc([C@@H](N(C)C(=O)C3CCS(=O)(=O)CC3)C(F)(F)F)cc2)cnc2cc(Cl)nn12 | cell-free assay, competition with immobilised ligand | 1 µM | remaining binding | 100% |
| CCN(CC)c1ccc(C2=NNC(=O)CC2C)cc1[N+](=O)[O-] (stereo not drawn) | enzyme activity, inhibitor | 10 µM | remaining activity | 105% |
| CNCc1ccccc1-c1csc([C@H](C)Nc2nc(C)nc3cc(OC)c(OC)cc23)c1 | cell-free assay, competition with immobilised ligand | 1 µM | remaining binding | 100% |
| CCC1(CC)NC(=O)c2c(c3ccc(Cl)c(Cl)c3n2C)C1C#N (stereo not drawn) | thermal stability, DSF | 10 µM | ΔTm | -0.2 °C |
| O=C(NC[C@@H]1[C@H]2CN(C(=O)OCc3cc(C(F)(F)F)cc(C(F)(F)F)c3)C[C@@H]12)c1ccc2[nH]nnc2c1 | cell-free assay, competition with immobilised ligand | 1 µM | remaining binding | 100% |
| N#CC1c2c([nH]c3c(Cl)c(Cl)ccc23)C(=O)NC12CCCCC2 (racemic) | thermal stability, DSF | 10 µM | ΔTm | 0.7 °C |
| COc1cc2ncnc(Nc3ccc(F)c(Cl)c3)c2cc1OCCCN1CCOCC1 | cell-free assay | 0.5 µM | remaining signal | 88.6% |
| COc1cc(Cl)c(C(=O)N[C@@H](CN[C@H]2CC[C@@H](N)CC2)Cc2ccc(C#N)cc2)cc1-c1ccc(CN[C@H](C)c2ccc(C)cc2)o1 | enzyme activity, inhibitor | 1 µM | remaining activity | 88% |
| CC1=C(C#N)C(c2ccc3c(c2)c(NC(=O)c2ccccc2C)nn3C)C(C#N)=C(C)N1 | cell-free assay, competition with immobilised ligand | 1 µM | remaining binding | 93% |
| Nc1nc(Nc2ccc(S(N)(=O)=O)cc2)nn1C(=O)c1c(F)cccc1F | cell-free assay | 0.5 µM | remaining signal | 97.7% |
| CC(=O)N1CCC(c2ccc(C(=O)NC3=NCCN3)cc2C(F)(F)F)CC1 | cell-free assay, competition with immobilised ligand | 1 µM | remaining binding | 100% |
| c1ccc(CNc2nc(N3CCOc4ccccc43)nc3c2CCCC3)cc1 | target engagement in cells, inhibitor, chemoproteomics | 20 mM | inhibition | -2.2% |
| O=C1CCc2cc(Nc3cc(OC4CCOCC4)c([N+](=O)[O-])cc3Cl)ccc2N1 | cell-free assay, competition with immobilised ligand | 1 µM | remaining binding | 100% |
| Cn1c2c(c3ccc(Cl)c(Cl)c31)C(C#N)C1(CCOCC1)NC2=O (stereo not drawn) | thermal stability, DSF | 10 µM | ΔTm | -0.5 °C |
| Nc1ncnc2occ(-c3ccc(NC(=O)Nc4cc(C(F)(F)F)ccc4F)cc3)c12 | cell-free assay, inhibitor | 20 µM | remaining signal | 2.8% |
| O=C(Nc1cnn(-c2csc(C(=O)NC3COC3)c2)c1)Nc1c(F)cccc1Cl | enzyme activity, inhibitor | 5 µM | remaining activity | 99.6% |
| CCCCNc1ncc2c(-c3ccc(F)cc3)nn(C[C@H]3CC[C@H](N)CC3)c2n1 | target engagement in cells, inhibitor, chemoproteomics | 20 mM | inhibition | 5.9% |
| O=c1cc(-c2cccc3c2Sc2ccccc2S3)oc(N2CCOCC2)c1 | enzyme activity, inhibitor | 0.5 µM | remaining activity | 106% |
| CN1CCC2(CC1)NC(=O)c1c(c3ccc(Cl)c(Cl)c3n1C)C2C#N (racemic) | thermal stability, DSF | 10 µM | ΔTm | -0.4 °C |
| O=C1NC(=O)c2cc(Nc3ccc(F)cc3)c(Nc3ccc(F)cc3)cc21 | cell-free assay | 0.5 µM | remaining signal | 78.1% |
| Cc1cnc(NC2CCOCC2)nc1-n1cnc(C(=O)NC(CN)c2cc(F)cc(Cl)c2)c1 (stereo not drawn) | enzyme activity, inhibitor, radiometric | 1 µM | remaining activity | 84% |
